Data reported in PubChem BioAssay.
The source made the active and inactive calls.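 Rule for the calls, unless noted: active = viability at or below 10% of carrier control in both of two separate runs; inconclusive = viability at or below 10% in only one of the two runs; inactive = the rest.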

Experiments:
[1] = reduced viability of SK-BR-3 breast cancer cells – cell-based, 24 h, human, pilot screen (AID 572); conditions: SK-BR-3 viability, CellTiter-Glo luminescence, at 10 µM, stronger effect = lower value;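 note: compound exposure lasted between 18 and 24 h rather than exactly 24 h; 100% = carrier-treated control wells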
[2] = HUVEC growth inhibition – cell-based, human, primary screen (AID 575;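 active = viability at or below 30% in both replicate assays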;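 note: 100% = median of untreated cell wells with 0.1% DMSO on each plate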); conditions: HUVEC proliferation, CellTiter-Glo luminescence, 72 h; at 10 µM; stronger effect = lower value
Summary of the method: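 Test system: HUVEC primary cells. Quantity: 1250 endothelial cells in each well. Dosing: single-point 10 µM, DMSO 0.1% final. Incubation: 72 h treatment at 37 °C. Measured by: CTG luminescence. Control set: DMSO cell controls and MePR drug controls. Plate: collagen-coated 384-well format.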

[3] = MRP1 drug-resistance reversers in H69AR cells – cell-based, doxorubicin co-treatment, pilot screen (AID 601;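 active = viability loss from added drug above about 55%, and viability with drug at most 40%, in both replicates, limit read from the data, passing the limit was not always enough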); conditions: CellTiter-Glo, 72 h, at 10 µM; for differential viability (reversal): stronger effect = higher value
[4] = yeast transport mutant growth inhibition pilot in 384-well plates, post-Golgi transport modulator project (AID 636; in the data active = inhibition above about 31%); conditions: absorbance 615 nm, about 18 h, stronger effect = higher value
[5] = growth suppression of yeast trafficking mutant, preliminary HTS, modulators of trafficking downstream of Golgi apparatus project, 1536-format plate, OD 615 nm (AID 637; in the data active = inhibition above about 30%); conditions: yeast transport mutant growth, absorbance 615 nm, 18 h; stronger effect = higher value
[6] = H69AR cells + 2 uM doxorubicin, measured here: viability with 2 uM doxorubicin, stronger effect = lower value
[7] = H69AR cells, compound alone cytotoxicity

Structure (SMILES) | viability [1] | viability [2] | differential viability (reversal) ([3]; H69AR cells + 2 uM doxorubicin) | viability [3, 6] [%] | viability [3, 7] [%] | inhibition [4] | inhibition [5]
COc1cc2c(cc1NC(=O)CSc1nnc(Cc3cccs3)n1C)oc1ccccc12 | 74% (inactive) | 54.4% (inactive) | -12.1% (inactive) | 59.9 | 47.8 | 11.5% (inactive) | 4.36% (inactive)
O=C(Nc1cccc(-c2nnc(-c3ccccc3)o2)c1)C1CCCCC1 | 88% (inactive) | 82.8% (inactive) | 0.7% (inactive) | 53.3 | 54 | -8.49% (inactive) | 3.55% (inactive)
O=C(c1cc2nc(-c3ccco3)cc(C(F)(F)F)n2n1)N1CCN(c2ccccn2)CC1 | 101% (inactive) | 66.5% (inactive) | -11.9% (inactive) | 66.1 | 54.3 | -3.2% (inactive) | 0.18% (inactive)
O=C1NC2c3ccccc3C(=O)N2c2c1cnn2-c1ccccc1 (configuration not stated) | 98% (inactive) | 80.3% (inactive) | -35.4% (inactive) | 86 | 50.6 | 0.68% (inactive) | 0.91% (inactive)
Cc1cc(C(=O)COc2cccc3cccnc23)c(C)n1C | 95% (inactive) | 80.9% (inactive) | -11.7% (inactive) | 70.8 | 59.1 | -2.67% (inactive) | -3.64% (inactive)
CCOC(=O)c1c(NC(=O)COC(=O)c2c(C)noc2C)sc2c1CCC2 | 63% (inactive) | 35.6% (inactive) | 0.845% (inactive) | 47 | 47.8 | -8.36% (inactive) | -3.87% (inactive)
COC(=O)C1=C(C)NC(C)=C(C(=O)OC)C1c1ccccc1[N+](=O)[O-] | 91% (inactive) | 46.7% (inactive) | 11.9% (inactive) | 2.41 | 14.3 | 1.04% (inactive) | -2.67% (inactive)
Cc1cc(CN2CCN(CCC#N)CC2)c(O)c(C2(C)CCCCC2)c1 | 106% (inactive) | 54.2% (inactive) | -12.2% (inactive) | 77.1 | 64.9 | 1.1% (inactive) | 39.4% (active)
CC1Cc2ccccc2N1CC(=O)NC(=O)NCc1ccco1 (configuration not stated) | 85% (inactive) | 89.6% (inactive) | -30.2% (inactive) | 70.1 | 39.9 | -0.27% (inactive) | 2.36% (inactive)
CCOC(=O)N1CCN(CC(=O)Nc2cc(C)nn2-c2nc3ccccc3s2)CC1 | 74% (inactive) | 57% (inactive) | -1.56% (inactive) | 39.2 | 37.7 | -0.39% (inactive) | 2.46% (inactive)
COc1cc([C@@H]2c3cc4c(cc3[C@H](O)[C@H]3COC(=O)[C@H]23)OCO4)cc(OC)c1OC | 101% (inactive) | 33.9% (inactive) | -32.5% (inactive) | 63.7 | 31.2 | -2.99% (inactive) | -5.67% (inactive)
CSc1ccc(-c2cc(=O)c3ccccc3o2)cc1 | 110% (inactive) | 48.1% (inactive) | -16.6% (inactive) | 73.6 | 56.9 | -4.13% (inactive) | -4.55% (inactive)
COc1ccc(-c2ccc(-c3noc(-c4cccs4)n3)c(OC)n2)cc1 | 77% (inactive) | 98.8% (inactive) | -5.54% (inactive) | 70.1 | 64.6 | -7.43% (inactive) | -8.73% (inactive)
O=C(Nc1cnn(C23CC4CC(CC(C4)C2)C3)c1)c1cnn2c(C(F)(F)F)cc(-c3ccco3)nc12 | 95% (inactive) | 58% (inactive) | 1.52% (inactive) | 51.8 | 53.3 | -0.82% (inactive) | 8.39% (inactive)
CC(C)CCn1c(SCC#N)nc2c(sc3ccccc32)c1=O | 102% (inactive) | 41.2% (inactive) | 2.2% (inactive) | 53.6 | 55.8 | -2.24% (inactive) | -7.14% (inactive)
Cn1c(=O)cc(OCCCC(=O)Nc2ccc3c(c2)OCCO3)c2ccccc21 | 101% (inactive) | 85.1% (inactive) | -5.2% (inactive) | 70.7 | 65.5 | -1.04% (inactive) | -6.39% (inactive)
C=CCSc1nnc2n(CCc3ccccc3)c(=O)c3c4c(sc3n12)COC(C)(C)C4 | 124% (inactive) | 72.5% (inactive) | 33.1% (inactive) | 13.8 | 47 | -4.38% (inactive) | 1.13% (inactive)
CC1CCN(CCc2nc3cc(NS(=O)(=O)c4ccc(F)cc4)ccc3n2C)CC1 | 89% (inactive) | 77.6% (inactive) | -3.08% (inactive) | 55.5 | 52.4 | -2.33% (inactive) | 0.97% (inactive)
CCCCC(=O)O[C@H]1CC[C@H]2[C@@H]3CCc4cc(O)ccc4[C@H]3CC[C@]12C | 82% (inactive) | 1.94% (active) | 13.5% (inactive) | 6.17 | 19.7 | 4.81% (inactive) | 8.33% (inactive)
O=C(CC(SCCO)c1ccc2c(c1)OCO2)c1ccco1 (configuration not stated) | 77.5% (inactive) | 95% (inactive) | -17.8% (inactive) | 59.3 | 41.5 | -7.57% (inactive) | -3.65% (inactive)
O=C(Nc1ccccc1-c1nc2ccccc2o1)c1ccc2c(c1)OCCO2 | 112% (inactive) | 66.7% (inactive) | -12.7% (inactive) | 48.4 | 35.7 | -3.64% (inactive) | -4.44% (inactive)
O=C(Nc1ccc2[nH]c3c(c2c1)CCCC3)c1ccco1 | 82% (inactive) | 73.1% (inactive) | -3.58% (inactive) | 66.7 | 63.1 | -8.67% (inactive) | -2.73% (inactive)

Structure (SMILES) | viability [1] | viability [2] | differential viability (reversal) ([3]; H69AR cells + 2 uM doxorubicin) | viability [3, 6] [%] | viability [3, 7] [%] | inhibition [4] | inhibition [5]
CC(=O)[C@@]1(O)CC[C@H]2[C@@H]3C[C@H](C)C4=CC(=O)CC[C@]4(C)[C@H]3CC[C@@]21C | 106% (inactive) | 73.9% (inactive) | -15.6% (inactive) | 18 | 2.32 | -1.43% (inactive) | -2.67% (inactive)
COc1ccc(CCN(C)CCCC(C#N)(c2ccc(OC)c(OC)c2)C(C)C)cc1OC (configuration not stated) | 73% (inactive) | 66.8% (inactive) |  |  |  | -2.34% (inactive) | -0.5% (inactive)
COc1ccc2c(c1OC)C(=O)O[C@@H]2[C@H]1c2c(cc3c(c2OC)OCO3)CCN1C | 98% (inactive) | 80.8% (inactive) | -52.2% (inactive) | 84.1 | 31.9 | -6.36% (inactive) | -3.5% (inactive)
COc1cc(C2Nc3cccc4cccc(c34)N2)cc(OC)c1O | 92.5% (inactive) | 57.5% (inactive) | -14.8% (inactive) | 70 | 55.2 | -0.92% (inactive) | -4.76% (inactive)
C=CCOc1ccc(CN(C)CC(=O)N(CC(C)C)c2c(N)n(CC(C)C)c(=O)[nH]c2=O)cc1 | 99% (inactive) | 99.6% (inactive) |  |  |  | -6.16% (inactive) | 2% (inactive)
CCOC(=O)Nc1ccc2c(c1)N(C(=O)CCN1CCOCC1)c1ccccc1S2 | 78% (inactive) | 97% (inactive) | -11.3% (inactive) | 76 | 64.7 | -5.07% (inactive) | -2.55% (inactive)
N#Cc1c(N2CCCC2)nc(N)c2c(N)nc(N3CCCC3)cc12 | 82% (inactive) | 68.2% (inactive) | -29% (inactive) | 75.2 | 46.3 | -0.13% (inactive) | -2.3% (inactive)
COc1ccccc1NC(=O)N(Cc1ccco1)Cc1cc2c(C)ccc(C)c2[nH]c1=O | 70% (inactive) | 71.1% (inactive) | -28.8% (inactive) | 50.9 | 22.1 | -2.88% (inactive) | -2.55% (inactive)
Cc1[nH]nc2c1C1(C(=O)N(Cc3ccc(Cl)cc3)c3ccccc31)C(C#N)=C(N)O2 (configuration not stated) | 94% (inactive) | 90% (inactive) | -39.8% (inactive) | 92 | 52.2 | -4.32% (inactive) | 0.18% (inactive)
COc1cc2cc(C(c3nnnn3C3CCCC3)N3CCCCCC3)c(=O)[nH]c2cc1OC (configuration not stated) | 114% (inactive) | 92.3% (inactive) | -0.62% (inactive) | 59.7 | 59.1 | -3.87% (inactive) | -2.91% (inactive)
C=C(C)C1Cc2c(C)nn(-c3nc(C)cc(C)n3)c2C1 (configuration not stated) | 105% (inactive) | 71.7% (inactive) | -21.4% (inactive) | 73.7 | 52.3 | -6.58% (inactive) | 13.4% (inactive)
COc1ccccc1Nc1nc(N)nc(-c2cc3ccccc3o2)n1 | 91% (inactive) | 78.4% (inactive) | -26.4% (inactive) | 75.7 | 49.3 | -2.97% (inactive) | -4.55% (inactive)
CC(=O)[C@H]1CC[C@H]2[C@@H]3CCC4=CC(=O)CC[C@]4(C)[C@H]3CC[C@]12C | 93% (inactive) | 49.4% (inactive) | -3.29% (inactive) | 50.5 | 47.2 | 5.06% (inactive) | -1% (inactive)
C=C1[C@@H](C)C2[C@H](Cc3ccccc3)NC(=O)[C@]23OC(=O)CC[C@H](O)CCC[C@H](C)C/C=C/[C@H]3[C@@H]1O (some centres not stated) | 95% (inactive) | 13.1% (active) | -16.3% (inactive) | 48.2 | 31.9 | -0.26% (inactive) | 0.67% (inactive)
COc1ccc(CSCCN)cc1Cl | 113% (inactive) | 105% (inactive) | -18.3% (inactive) | 57.5 | 39.2 | -7.33% (inactive) | -2% (inactive)
CCCCc1oc2ccccc2c1C(=O)c1cc(I)c(OCCN(CC)CC)c(I)c1 | 91% (inactive) | 2.45% (active) | -11.1% (inactive) | 12.4 | 1.29 | 100% (active) | 100% (active)
COc1ccccc1NC(=O)C1=C(C)NC(SCC(=O)c2ccc(C)cc2)=C(C#N)C1c1ccco1 (configuration not stated) | 81% (inactive) | 72.5% (inactive) | 0.78% (inactive) | 16.8 | 17.6 | 1.1% (inactive) | -3.64% (inactive)
CC(C)(C)OC(=O)N1CC=C2C(C#N)=C(N)C(C#N)(C#N)C(c3cccs3)C2C1 (configuration not stated) | 65% (inactive) | 53.9% (inactive) | -5.04% (inactive) | 57.8 | 52.8 | -1.92% (inactive) | -0.16% (inactive)
CCOC(=O)c1[nH]c2ccc(Br)cc2c1NC(=O)CCN1CCC(C(=O)OCC)CC1 | 115% (inactive) | 77.3% (inactive) | 12% (inactive) | 33.2 | 45.2 | -2.53% (inactive) | 1.27% (inactive)
CCOC(=O)N1CCC(NC(=O)c2ccc3c(c2)sc2nc(-c4cccc(OC)c4)cn23)CC1 | 80% (inactive) | 52% (inactive) | 8.43% (inactive) | 41.5 | 49.9 | -1.95% (inactive) | -0.98% (inactive)
CCOC(=O)N1CCC(=C2c3ccc(Cl)cc3CCc3cccnc32)CC1 | 116% (inactive) | 52.7% (inactive) |  |  |  | 1.95% (inactive) | 12.2% (inactive)
